# Screening data deposited in PubChem by several laboratories.
# Hits are enriched below; roughly 6.4% of the tested compounds scored in any of these assays.
# EBV gp42 block – EBV gp42 inhibition | 0.42% of 220,000 active | Q1HVG2 | AID 1085 | inhibition, % (tested at 21.74 µM) | Fluorescence polarization binding assay, mP read-out; in the data active = inhibition above about 50%
# Target sequence (Q1HVG2 whole entry, looked up): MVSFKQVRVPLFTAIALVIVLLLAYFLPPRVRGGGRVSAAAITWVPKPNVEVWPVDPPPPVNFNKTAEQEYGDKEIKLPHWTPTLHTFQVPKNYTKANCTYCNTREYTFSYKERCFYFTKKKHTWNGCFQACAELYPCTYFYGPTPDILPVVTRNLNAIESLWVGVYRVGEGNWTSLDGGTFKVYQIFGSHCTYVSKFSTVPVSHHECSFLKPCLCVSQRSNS
# MPTP block – inhibitors of mitochondrial permeability transition pore; 1.4% of 360,000 active; AID 602449; isolated mouse mitochondria, Ca2+ swelling absorbance, 30 min; inhibition, % at 10 µM;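 active = inhibition of 50% or more, scaled per plate between neutral and stimulator controls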;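 note: 0% = DMSO wells given calcium and 100% = 1 mM EGTA wells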
# TbMetRS inhib – Trypanosoma brucei MetRS inhibition; purified T. brucei MetRS, ATP depletion, Kinase-Glo luminescence; inhibition, % at 11.9 µM; 0.4% of 360,000 active;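 active = inhibition above a per-plate cutoff of the control wells' mean inhibition plus 3 SD, cut at about 5.5% in these data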;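 note: 0% = DMSO wells median and 100% = median of wells with control inhibitor compound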
#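 Material: parasite MetRS enzyme / Replication: singlicate, one well per compound / Signal: luminescence of leftover ATP / Schedule: 2 h aminoacylation at 25 °C after 15 min preincubation / Medium: HEPES-MgCl2-KCl buffer plus DTT, spermine, BSA, pyrophosphatase / Doses: 11.9 µM single point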
# CHOP inh – inhibitors of CHOP induction in ER stress response; CHO-K1 CHOP-promoter luciferase, tunicamycin-induced, 15-18 h; 3.8% of 220,000 active; AID 2732; inhibition, % at 10 µM;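 active = compounds that reduced the stress-induced luciferase reporter signal by more than about 70% of percent inhibition, limit read from the data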;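 note: 0% = tunicamycin plus vehicle and 100% = wells without tunicamycin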
# GRIN3A LBD mod – modulators (binders) of human NR3A ligand-binding domain; NR3A LBD differential scanning fluorimetry, Tm shift; 0% = protein alone, 100% = glycine-bound protein; Tm shift relative to glycine control, % at 25 µM; 2.5% of 340,000 active; AID 1259313;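 active = melting temperature shift of at least 10% of the positive control shift, at one fixed dose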
# WT yeast gro inh – growth inhibition of WT yeast, mitochondrial fusion screen. mitochondrial fusion phenotypic screen, WT strain. inhibition, % at 10 µM. 2.1% of 190,000 active; in the data active = inhibition above about 58%; tested in S. cerevisiae
# Active calls of the source: *; nt = no result given.
SMILES,EBV gp42 block,MPTP block,TbMetRS inhib,CHOP inh,GRIN3A LBD mod,WT yeast gro inh
COc1cc2c(cc1NC(=S)NC(=O)/C=C/c1ccco1)oc1ccccc12,-16,3,0,-43,2,3
O=C(CN1C(=O)S/C(=C\C=C\c2ccccc2)C1=O)Nc1ccc(O)cc1,-2,1,0,91*,15*,-4
CNC(=S)N(Cc1cccs1)Cc1cc2cc(OC)ccc2[nH]c1=O,-12,0,0,3,1,16
Cc1nc(C(F)(F)F)nc(Nc2ccc(Br)cc2)c1C#N,-17,0,-1,82*,2,7
COc1ccc(C(=O)N2CCC(CCC(=O)Nc3cccc(C)c3)CC2)cc1,nt,0,0,nt,0,nt
CCOc1ccc(-c2cc(CCCC(=O)NCCc3ccccc3)no2)cc1,-1,4,0,69,-17,5
Clc1ccc(/C=N/Nc2ncnc3ccccc23)cc1Cl,-10,6,0,86*,17*,11
O=C(Nc1ccc2sccc2c1)c1ccc(Cl)s1,4,1,0,-46,23*,-23
Cc1cc(NC(=O)COC(=O)c2ccc(OC(F)(F)F)cc2)no1,nt,0,0,nt,2,nt
Cc1ccccc1NC(=O)CCC(=O)N/N=C/c1c[nH]c2ccccc12,4,-1,0,4,-3,2
CCCC(=O)Nc1cc(-c2nnc(OC)c3ccccc23)ccc1N1CCCCC1,1,nt,nt,72*,nt,39
Cc1nn(Cc2ccc(C(=O)N/N=C/c3ccncc3)o2)c(C)c1Cl,nt,-1,0,nt,-4,nt
O=C1CC(N2CCC(c3nc4ccccc4o3)CC2)C(=O)N1c1ccc(Cl)c(C(F)(F)F)c1 (stereo not given),-2,3,0,86*,0,29
CCOC(=O)[C@]12CCCC=C1N(Cc1ccco1)C(=O)[C@H](CC(=O)N1CCN(C(=O)C3CC3)CC1)C2,nt,1,-1,nt,nt,nt
O=C(Nc1cccc(C(=O)O)c1)/C(=C\C=C\c1ccccc1)NC(=O)c1ccccc1,2,-1,0,-1,-3,4
CCOc1ccc(C(=O)Nc2ccc(N3CCCC3)cc2)cc1,-36,-1,-1,-33,-4,2
CCN(C(=O)COC(=O)c1cc(-c2ccc3cc(OC)ccc3c2)nc2ccccc12)C1CCS(=O)(=O)C1 (stereo not given),-50,nt,nt,17,nt,22
COc1cc(/C=N/NC(=O)c2nnn(-c3nonc3N)c2C(C)C)ccc1O,nt,0,0,nt,30*,nt
CC(=O)Nc1ccc(S(=O)(=O)Nc2cccc(-c3nc4ccccc4o3)c2)cc1,-9,31,1,-3,12*,4
COC(=O)c1cccc(NC(=O)/C=C/c2cccc([N+](=O)[O-])c2)c1,-17,-2,-1,-11,17*,-13
Cc1ccc(S(=O)(=O)Nc2ccc(C(OC(=O)c3ccccc3[N+](=O)[O-])(C(F)(F)F)C(F)(F)F)cc2)cc1,-6,13,0,76*,4,86*
CN(C)c1ccc(/C=N/NC(=O)c2ccc(NC(=O)c3ccccc3)cc2)cc1,-4,0,-1,50,19*,nt
Cc1ccc(NC(=O)Nc2cc(C(F)(F)F)c[nH]c2=O)cc1,nt,0,-1,nt,24*,nt
CN(CC(=O)Nn1cnnc1)S(=O)(=O)c1ccc(Br)cc1,-22,-1,1,-9,-1,5
Cn1c(SCC(=O)Nc2ccc3nc(SCC(=O)N4CCCC4)sc3c2)nnc1-c1ccccc1,83*,nt,nt,4,0,-4
CCn1ccnc1CNC(=O)c1cc(COc2ccc(F)cc2F)on1,-12,-1,0,2,1,14
Nc1cc(-c2ccc(Cl)cc2)nn1S(=O)(=O)c1cccc2nsnc12,8,1,1,80*,19*,7
COC(=O)c1cc(C(=O)Cc2ccccc2)c[nH]1,-7,nt,nt,0,nt,-12
C=CCn1c(C(O)c2ccccc2)nc2ccccc21 (stereo not given),nt,-1,-2,nt,1,nt
C/C(=N\Nc1ccc([N+](=O)[O-])cc1)c1ccc(N)cc1,-24,2,1,-16,11*,42
